High-throughput results as filed in PubChem.
In the library only some 1.7% were active in any assay of this set; here they are far more common.
PP1 inh: counter-screen for PP5 inhibitors: inhibitors of human PP1-alpha; P62136; purified PP1alpha, OMFP fluorescence; inhibition, % at 6.7 µM; actives 0.9% (n = 320,000); AID 2235;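 active means inhibition above the mean inhibition of all tested compounds plus 3 SD, computed separately for each screening campaign, cut at about 15% in these data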
PP5 primary: blocks human protein phosphatase 5 activity; P53041; purified PP5c, OMFP substrate fluorescence; inhibition, % at 6.7 µM; actives 0.18% (n = 320,000); AID 1987;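 active means inhibition above the campaign's mean inhibition across all tested compounds plus 3 SD, cut at about 9.5% in these data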
T cell modulator: modulates CD8 T cell binding to vesicles. 2C CD8+ T cell-vesicle binding, flow cytometry; hits give low values. response (vesicle binding), % at 7 µM. actives 0.068% (n = 330,000). AID 2052;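 active means response, share of CD8 T cells binding vesicles, and their 90th percentile fluorescence all below set limits, cut at about 80% in these data, passing the limit was not always enough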;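 further: values below 100% mean blocked vesicle binding to the CD8+ T cells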
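Material: murine 2C transgenic CD8+ T lymphocytes / Also added: QL9-peptide-loaded Drosophila micro-vesicles bearing Ld, ICAM-1 and B7-1 / Schedule: binding step 1.5 h, 37 °C, antibody labelling 20 min, ice / Signal: flow cytometry, PE anti-B7-1 (FL2) versus Alexa647 anti-CD8 (FL8), PFA-fixed / Evaluation: percent CD8+ FL2 mean versus row control / Benchmarks: naked versus QL9-loaded vesicles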
GASC-1 inh: inhibitors of human GASC-1 (JMJD2C) demethylase; Q9H3R0; GST-JMJD2C(1-420) H3K9me3 demethylation, DELFIA europium; inhibition, % at 2.35 µM; actives 0.069% (n = 330,000);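 active means more than half of a compound's replicate wells show inhibition beyond 50%, single wells judged on their own value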;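 further: signal counts dimethyl H3K9 product captured on neutravidin plate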
Target sequence (Q9H3R0 1-420 limits assumed): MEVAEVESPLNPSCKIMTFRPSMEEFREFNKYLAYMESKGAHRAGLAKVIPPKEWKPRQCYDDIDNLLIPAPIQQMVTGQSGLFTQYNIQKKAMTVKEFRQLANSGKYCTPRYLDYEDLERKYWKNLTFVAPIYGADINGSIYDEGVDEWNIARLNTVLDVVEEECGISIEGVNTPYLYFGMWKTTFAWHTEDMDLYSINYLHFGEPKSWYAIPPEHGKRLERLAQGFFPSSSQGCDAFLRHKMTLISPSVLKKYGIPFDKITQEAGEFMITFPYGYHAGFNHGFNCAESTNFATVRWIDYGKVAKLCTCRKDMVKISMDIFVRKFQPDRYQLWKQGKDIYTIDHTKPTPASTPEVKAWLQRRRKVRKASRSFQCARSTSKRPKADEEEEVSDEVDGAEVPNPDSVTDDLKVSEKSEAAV
HTR2A ag: agonists of mouse serotonin 5-HT2A receptor (HTR2A); P35363; CHO-K1 mHTR2A beta-arrestin complementation, luminescence; percent of 30 µM serotonin response; activation, % at 7.6 µM; actives 0.66% (n = 360,000); AID 624169;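 active means activation above a run cutoff, the mean activation of all tested compounds plus 3 SD, cut at about 14% in these data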
MOR ag counter: activates human mu opioid receptor in HTR2A counterscreen; shares compounds with HTR2A ag; U2OS OPRM1 beta-arrestin PathHunter, luminescence; DMSO 0%, DAMGO 9.3 µM 100%; activation, % at 9.3 µM; actives 5.3% (n = 2,300);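 active means mean activation above the mean of DMSO-only wells plus 3 SD, cut at about 0.5% in these data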
m5-HT2A ag conf: mouse HTR2A agonism confirmed; CHO-K1 PathHunter beta-arrestin recruitment, luminescence; DMSO 0%, 30 µM serotonin 100%; shares compounds with HTR2A ag; activation, % at 7.6 µM; actives 19% (n = 2,300);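 active means mean activation across triplicates above the hit threshold derived in the original primary screen, cut at about 15% in these data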
Large screens that a line does not name were inactive (follow-up assays come after a bar, where shown).

COc1ccccc1CNC(=O)C1CCN(S(=O)(=O)N2CCCCC2)CC1	none
Cc1cccc(N2CCN(S(=O)(=O)c3ccc(S(=O)(=O)N4CCCC4)cc3)CC2)c1C	none
O=S(=O)(Nc1cccc(-c2ccc(N3CCCCCC3)nn2)c1)c1ccc(F)cc1	none
COc1ccc(-c2nc3c(Cl)cc(C(F)(F)F)cn3c2Cc2ccc(C)cc2)cc1OC	none (no result: PP1 inh, PP5 primary, T cell modulator, GASC-1 inh)
CCCCCCn1cc(CN2CC(N3CCCCC3)CS2(=O)=O)nn1 (configuration not stated)	HTR2A ag 15.6 (no result: PP1 inh, PP5 primary, T cell modulator, GASC-1 inh) | MOR ag counter inactive | m5-HT2A ag conf inactive
NCCc1nc(-c2ccccc2)cs1	HTR2A ag 35 | MOR ag counter inactive | m5-HT2A ag conf inactive
CCCC[C@@H]1CNC(=S)N1CCc1cccc(F)c1	HTR2A ag 14.6 (no result: T cell modulator) | MOR ag counter inactive | m5-HT2A ag conf inactive
COc1cc2c(c(OC)c1OC)-c1ccc(N(C)CC(OC)OC)c(=O)cc1[C@@H](NC(C)=O)CC2	HTR2A ag 25 | MOR ag counter inactive | m5-HT2A ag conf inactive
C[N+](C)(CCOc1ccccc1)Cc1ccccc1	HTR2A ag 35 (no result: PP1 inh, PP5 primary, T cell modulator, GASC-1 inh) | MOR ag counter 1.6 | m5-HT2A ag conf inactive
COc1ccccc1CNC(=O)COC(=O)Cc1ccc(Br)cc1	HTR2A ag 16.0 (no result: PP1 inh, PP5 primary) | MOR ag counter inactive | m5-HT2A ag conf inactive
Cc1cccc(Cn2c(C)nc3c(N)c(C)c(C)cc32)c1	none
CC1=NN(/C(=N\c2nnc(C)s2)Nc2ccc(C(C)(C)C)cc2)[C@H](c2ccc(C)cc2)S1	none
Cc1cc(C)cc(Cn2cc(CN3CC(N4CCN(Cc5ccccc5F)CC4)CS3(=O)=O)nn2)c1 (configuration not stated)	HTR2A ag 14.9 (no result: PP1 inh, PP5 primary, T cell modulator, GASC-1 inh) | MOR ag counter inactive | m5-HT2A ag conf inactive
Cc1ccc(S(=O)(=O)N2CCC(C(=O)N3CCC3)CC2)cc1	HTR2A ag 17 | MOR ag counter inactive | m5-HT2A ag conf inactive
O=C(NCCS(=O)(=O)N1CCC2(CC1)OCCO2)c1ccccc1	none
Cc1cccc(C)c1NC(=O)CN1C(=O)S/C(=C\c2cccn2-c2cccc(C(=O)O)c2)C1=O	none
CCCNC(=O)CCCCn1c(=S)[nH]c2c([nH]c3ccc(OC)cc32)c1=O	none
O=C(Nc1oc2ccccc2c(=O)c1-c1ccc2c(c1)OCO2)c1ccco1	HTR2A ag 14.5 (no result: PP1 inh, PP5 primary, T cell modulator, GASC-1 inh) | MOR ag counter inactive | m5-HT2A ag conf inactive
CC(C(=O)Nc1cccc(S(=O)(=O)N2CCOCC2)c1)N1CCN(C/C=C/c2ccccc2)CC1 (configuration not stated)	HTR2A ag 17.2 | MOR ag counter inactive | m5-HT2A ag conf 21.3
CCOC(=O)CNC(=O)c1cc(OC)cc(OC)c1	none
COc1ccc(-c2nnc3sc(COc4ccccc4)nn23)cc1	none
Nc1ncnc2c1ncn2[C@@H]1O[C@H](CNCc2c(OCc3ccccc3F)ccc3ccccc23)[C@@H](O)[C@H]1O	none (no result: PP1 inh, PP5 primary)
COc1ccc(Cl)cc1NC(=O)C(=O)N/N=C/c1cc(C)n(-c2ccc(C)cc2)c1C	HTR2A ag 18 | MOR ag counter inactive | m5-HT2A ag conf inactive
CCCCN1CC(=O)N2Cc3[nH]c4ccccc4c3C[C@H]2C1=O	none
COc1ccccc1-c1nc2c(c(SCC(=O)N3CCCCC3)n1)Cc1c(CO)cnc(C)c1O2	HTR2A ag 14.7 | MOR ag counter inactive | m5-HT2A ag conf inactive
Cc1cnc(C(=O)NCC(=O)Nc2ccccc2Br)cn1	none (no result: PP1 inh, PP5 primary, T cell modulator, GASC-1 inh)
Cc1ccc(-c2ccc(CN3C(C)C(=O)N(Cc4cn(Cc5ccco5)nn4)CCS3(=O)=O)cc2)cc1 (configuration not stated)	HTR2A ag 17.5 (no result: PP1 inh, PP5 primary, T cell modulator, GASC-1 inh) | MOR ag counter inactive | m5-HT2A ag conf inactive
